# Results taken from ChEMBL document CHEMBL3244330, “Structure--activity relationships of n-substituted dopamine and 2-amino-6,7-dihydroxy-1,2,3,4-tetrahydronaphthalene analogues: behavioral effects in lesioned and reserpinized mice” (J Med Chem, 1979).
# How the values were obtained:
# [1] = test system: Mus musculus; assay: Postural effect on caudectomized Swiss albino mouse assessed as time duration of asymmetric posture at 23.8 mg/kg, ip; assay type: functional; details: route intraperitoneal
# How it was run: (§1)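 Male Swiss albino Hale-Stoner mice with a right caudectomy made by suction. A lesion was accepted if the mouse responded to apomorphine 4 weeks after surgery. Compounds were dissolved in 0.9% saline and injected ip at random into groups of six, with a maximum dose of 0.348 mmol/kg. 18 mice were used per compound, and mice were retested after 5–6 day intervals. Onset and duration of the asymmetric posture are reported as mean ± SE from six animals.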
# [2] = test system: Mus musculus; assay: Postural effect on caudectomized Swiss albino mouse assessed as time duration of asymmetric posture at 47.6 mg/kg, ip; assay type: functional; details: route intraperitoneal; how it was run: as §1
# [3] = test system: Mus musculus; assay: Postural effect on caudectomized Swiss albino mouse assessed as time duration of asymmetric posture at 71.5 mg/kg, ip; assay type: functional; details: route intraperitoneal
# How it was run: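 Male Swiss albino Hale-Stoner mice given a right caudectomy by suction. The lesion counted as successful if the mice reacted to apomorphine 4 weeks later. Drug was given ip in 0.9% saline, up to 0.348 mmol/kg, to randomised groups of six, with 5-6 days before reuse. Onset and duration of asymmetric posture are reported as mean ± SE from six animals.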
# [4] = test system: Mus musculus; assay: Postural effect on caudectomized Swiss albino mouse assessed as latency to onset time of asymmetric postural effect at 23.8 mg/kg, ip; assay type: functional; details: route intraperitoneal; how it was run: as §1
# [5] = test system: Mus musculus; assay: Postural effect on caudectomized Swiss albino mouse assessed as latency to onset time of asymmetric postural effect at 47.6 mg/kg, ip; assay type: functional; details: route intraperitoneal; how it was run: as §1
# [6] = test system: Mus musculus; assay: Postural effect on caudectomized Swiss albino mouse assessed as latency to onset time of asymmetric postural effect at 71.5 mg/kg, ip; assay type: functional; details: route intraperitoneal; how it was run: as §1
# [7] = test system: Mus musculus; assay: Reversal of reserpine-induced catalepsy in ip dosed Swiss albino (CD1) mouse; assay type: functional
# How it was run: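 Male Swiss albino CD1 mice, 5 weeks old, got reserpine 5 mg/kg ip, then α-MTM 250 mg/kg ip 17 h later, then the test drug ip 4 h after that. Catalepsy was scored by the rubber-stopper test (time to step off the stopper). At least four doses were used, with ≥8 mice per dose. ED50 was taken from a log-probit plot of percent responders against dose.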
# [8] = test system: Mus musculus; assay: Postural effect on caudectomized Swiss albino mouse assessed as latency to onset time of asymmetric postural effect at 29.2 mg/kg, ip; assay type: functional; details: route intraperitoneal
# How it was run: (§2)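 Male Swiss albino Hale-Stoner mice with right caudectomy by suction, used if responsive to apomorphine 4 weeks post-lesion. Compound in 0.9% saline given ip, maximum 0.348 mmol/kg. 18 mice per compound in random groups of six, retested after 5–6 day intervals. Onset latency and duration of asymmetric posture recorded; mean ± SE from six animals.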
# [9] = test system: Mus musculus; assay: Postural effect on caudectomized Swiss albino mouse assessed as latency to onset time of asymmetric postural effect at 58.4 mg/kg, ip; assay type: functional; details: route intraperitoneal; how it was run: as §2
# [10] = test system: Mus musculus; assay: Postural effect on caudectomized Swiss albino mouse assessed as time duration of asymmetric posture at 29.2 mg/kg, ip; assay type: functional; details: route intraperitoneal; how it was run: as §2
# [11] = test system: Mus musculus; assay: Postural effect on caudectomized Swiss albino mouse assessed as time duration of asymmetric posture at 58.4 mg/kg, ip; assay type: functional; details: route intraperitoneal; how it was run: as §2
# [12] = test system: Mus musculus; assay: Postural effect on caudectomized Swiss albino mouse assessed as latency to onset time of asymmetric postural effect at 29.8 mg/kg, ip; assay type: functional; details: route intraperitoneal; how it was run: as §1
# [13] = test system: Mus musculus; assay: Toxicity in caudectomized Swiss albino mouse at 44.6 mg/kg, ip; assay type: organism-based; parameters: dose 44.6 mg/kg, route intraperitoneal; details: in vivo
# [14] = test system: Mus musculus; assay: Postural effect on caudectomized Swiss albino mouse assessed as time duration of asymmetric posture at 29.8 mg/kg, ip; assay type: functional; details: route intraperitoneal; how it was run: as §1
# [15] = test system: Mus musculus; assay: Postural effect on caudectomized Swiss albino mouse assessed as latency to onset time of asymmetric postural effect at 27.3 mg/kg, ip; assay type: functional; details: route intraperitoneal; how it was run: as §1
# [16] = test system: Mus musculus; assay: Postural effect on caudectomized Swiss albino mouse assessed as latency to onset time of asymmetric postural effect at 41 mg/kg, ip; assay type: functional; details: route intraperitoneal; how it was run: as §1
# [17] = test system: Mus musculus; assay: Toxicity in caudectomized Swiss albino mouse at 54.6 mg/kg, ip; assay type: organism-based; parameters: dose 54.6 mg/kg, route intraperitoneal; details: in vivo
# [18] = test system: Mus musculus; assay: Postural effect on caudectomized Swiss albino mouse assessed as time duration of asymmetric posture at 27.3 mg/kg, ip; assay type: functional; details: route intraperitoneal; how it was run: as §1
# [19] = test system: Mus musculus; assay: Postural effect on caudectomized Swiss albino mouse assessed as time duration of asymmetric posture at 41 mg/kg, ip; assay type: functional; details: route intraperitoneal; how it was run: as §1
# [20] = test system: Mus musculus; assay: Ratio of apomorphine ED50 to compound ED50 for reversal of reserpine-induced catalepsy in ip dosed Swiss albino (CD1) mouse; assay type: functional
smiles,measurement,setting,value
CCCCN(CC)CCc1ccc(O)c(O)c1.Cl,Time,[1],4.2 min
same,Time,[2],2.5 min
same,Time,[3],19.4 min
same,Time,[4],2.1 min
same,Time,[5],2.3 min
same,Time,[6],5 min
same,ED50,[7],34 mg/kg
CCCN(CCc1ccccc1)CCc1ccc(O)c(O)c1.Cl,Time,[8],4.4 min
same,Time,[9],3.2 min
same,Time,[10],19.8 min
same,Time,[11],47.4 min
same,ED50,[7],7.4 mg/kg
CCCN(CCc1ccc(O)c(O)c1)CCC1CCCCC1.Cl,Time,[12],4.2 min
same,Activity,[13],Toxic
same,Time,[14],14.1 min
same,ED50,[7],18 mg/kg
Br.CCCCN(CCC)C1CCc2cc(O)c(O)cc2C1 (stereo not drawn),Time,[15],2.8 min
same,Time,[16],2 min
same,Activity,[17],Toxic
same,Time,[18],17 min
same,Time,[19],31.5 min
same,ED50,[7],1.3 mg/kg
same,Ratio ED50,[20],10
